Test results as given in ChEMBL document CHEMBL3120065, “Antifungal ether diglycosides from Matayba guianensis Aublet” (Bioorg Med Chem Lett, 2014).
In brackets after ≈: the same amount, converted by molar mass.

Assays:
Plasmodium falciparum = assay: Antiplasmodial activity against Plasmodium falciparum assessed as growth inhibition; assay type: functional, organism-based
PBMC = assay: Cytotoxicity against human PBMC assessed as cell viability after 72 hrs by MTT assay; assay type: cell-based
Procedure, shortened: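 Normal proliferating human peripheral blood mononuclear cells exposed to compound for 72 h; viability read by MTT; result given as IC50.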

Candida parapsilosis = assay: Antifungal activity against Candida parapsilosis ATCC 22019 assessed as growth inhibition by microdliution method; assay type: functional; conditions: Lodderomyces parapsilosis
[1] = Selectivity index, ratio of IC50 for human PBMC to MIC for Candida parapsilosis ATCC 22019

Structure (SMILES)	IC50 (Plasmodium falciparum) [µg/mL]	IC50 (PBMC) [µM]	MIC (Candida parapsilosis) [µM]	Selectivity Index [1]
CCCCCCCCCCCCCCCCO[C@@H]1O[C@H](COC(C)=O)[C@@H](O)[C@H](OC(C)=O)[C@H]1O[C@@H]1O[C@@H](C)[C@H](OC(C)=O)[C@@H](OC(C)=O)[C@H]1OC(C)=O	13 (≈ 17.1 µM)	–	–	–
CCCCCCCCCCCCCCCCO[C@@H]1O[C@H](CO)[C@@H](O)[C@H](O)[C@H]1O[C@@H]1O[C@@H](C)[C@H](OC(C)=O)[C@@H](O)[C@H]1OC(C)=O	–	> 39.4	6.31	–
CCCCCCCCCCCCCCCCO[C@@H]1O[C@H](COC(C)=O)[C@@H](OC(C)=O)[C@H](O)[C@H]1O[C@@H]1O[C@@H](C)[C@H](OC(C)=O)[C@@H](OC(C)=O)[C@H]1OC(C)=O	7.1 (≈ 9.33 µM)	–	–	–
CCCCCCCCCCCCCCCCO[C@@H]1O[C@H](CO)[C@@H](O)[C@H](O)[C@H]1O[C@@H]1O[C@@H](C)[C@H](OC(C)=O)[C@@H](OC(C)=O)[C@H]1OC(C)=O	–	25.4	189	–
COc1cccc2c1C(=O)c1c(O)c3c(c(O)c1C2=O)C[C@@](O)(C(=O)CO)C[C@@H]3O[C@H]1C[C@H](N)[C@H](O)[C@H](C)O1 [DOXORUBICIN]	–	1.7	–	–
CCC(C)n1ncn(-c2ccc(N3CCN(c4ccc(OCC5COC(Cn6cncn6)(c6ccc(Cl)cc6Cl)O5)cc4)CC3)cc2)c1=O (stereo not drawn) [ITRACONAZOLE]	–	1.53	0.71	–
CCCCCCCCCCCCCCCCO[C@@H]1O[C@H](CO)[C@@H](O)[C@H](O)[C@H]1O[C@@H]1O[C@@H](C)[C@H](OC(C)=O)[C@@H](OC(C)=O)[C@H]1O	–	> 39.4	3.15	12.5
C[C@@H]1[C@H](O)[C@@H](C)/C=C/C=C/C=C/C=C/C=C/C=C/C=C/[C@H](O[C@@H]2O[C@H](C)[C@@H](O)[C@H](N)[C@@H]2O)C[C@@H]2O[C@](O)(C[C@@H](O)C[C@@H](O)[C@H](O)CC[C@@H](O)C[C@@H](O)CC(=O)O[C@H]1C)C[C@H](O)[C@H]2C(=O)O [AMPHOTERICIN B]	–	> 5.41	4.33	–
OC(Cn1cncn1)(Cn1cncn1)c1ccc(F)cc1F [FLUCONAZOLE]	–	> 16.3	0.2	–
CCCCCCCCCCCCCCCCO[C@@H]1O[C@H](COC(C)=O)[C@@H](O)[C@H](O)[C@H]1O[C@@H]1O[C@@H](C)[C@H](OC(C)=O)[C@@H](OC(C)=O)[C@H]1OC(C)=O	15.7 (≈ 21.8 µM)	–	–	–
CCCCCCCCCCCCCCCCO[C@@H]1O[C@H](COC(=O)CCCCCCCCCCCCCCC)[C@@H](O)[C@H](O)[C@H]1O[C@@H]1O[C@@H](C)[C@H](OC(C)=O)[C@@H](OC(C)=O)[C@H]1OC(C)=O	4.7 (≈ 5.14 µM)	–	–	–
